The results in this text go back to ChEMBL document CHEMBL4152204, “Discovery of N-hydroxy-3-alkoxybenzamides as direct acid sphingomyelinase inhibitors using a ligand-based pharmacophore model” (Eur J Med Chem, 2018).

Test [1] deals with T1, Sphingomyelin phosphodiesterase (Homo sapiens, UniProt P17405).
T1 sequence (P17405 whole entry): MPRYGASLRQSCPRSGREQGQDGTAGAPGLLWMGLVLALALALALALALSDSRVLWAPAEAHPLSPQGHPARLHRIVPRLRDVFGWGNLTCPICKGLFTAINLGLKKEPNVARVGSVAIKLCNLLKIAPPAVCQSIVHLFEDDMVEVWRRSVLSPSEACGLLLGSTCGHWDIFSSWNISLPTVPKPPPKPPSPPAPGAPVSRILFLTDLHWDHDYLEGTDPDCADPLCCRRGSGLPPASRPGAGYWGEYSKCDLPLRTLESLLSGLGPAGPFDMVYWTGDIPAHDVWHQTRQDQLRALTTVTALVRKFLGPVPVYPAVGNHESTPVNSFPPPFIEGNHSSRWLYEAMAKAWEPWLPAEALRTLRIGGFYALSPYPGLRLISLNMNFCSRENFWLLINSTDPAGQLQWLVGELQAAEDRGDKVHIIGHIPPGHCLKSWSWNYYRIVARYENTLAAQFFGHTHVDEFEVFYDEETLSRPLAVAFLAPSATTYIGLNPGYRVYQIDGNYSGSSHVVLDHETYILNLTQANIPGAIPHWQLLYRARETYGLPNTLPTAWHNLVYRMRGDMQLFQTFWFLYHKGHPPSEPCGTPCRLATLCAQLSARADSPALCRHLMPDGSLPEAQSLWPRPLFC
The experiment in a line: Inhibition of acid sphingomyelinase in human HuH7 cell lysate using NBD-sphingomyelin as substrate after 30 mins by TLC based fluorescence assay.

The target in test [2] is T2, Sphingomyelin phosphodiesterase (Mus musculus) (UniProt Q04519).
T2 sequence (whole entry): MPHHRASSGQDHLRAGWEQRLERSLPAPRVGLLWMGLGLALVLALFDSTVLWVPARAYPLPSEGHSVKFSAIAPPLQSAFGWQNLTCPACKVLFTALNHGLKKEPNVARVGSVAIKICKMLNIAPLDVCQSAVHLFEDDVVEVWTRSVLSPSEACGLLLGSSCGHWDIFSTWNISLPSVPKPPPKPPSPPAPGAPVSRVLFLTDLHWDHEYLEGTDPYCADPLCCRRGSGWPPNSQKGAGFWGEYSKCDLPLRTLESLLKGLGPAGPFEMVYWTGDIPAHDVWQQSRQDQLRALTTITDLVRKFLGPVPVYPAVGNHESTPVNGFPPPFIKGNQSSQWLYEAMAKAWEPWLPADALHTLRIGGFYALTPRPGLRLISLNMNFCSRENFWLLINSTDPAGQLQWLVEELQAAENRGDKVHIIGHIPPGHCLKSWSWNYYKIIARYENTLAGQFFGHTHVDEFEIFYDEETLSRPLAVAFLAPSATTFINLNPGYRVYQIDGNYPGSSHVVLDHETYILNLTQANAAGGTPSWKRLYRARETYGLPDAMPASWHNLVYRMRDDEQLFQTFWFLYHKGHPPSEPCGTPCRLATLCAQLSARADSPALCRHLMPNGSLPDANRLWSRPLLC
The experiment in a line: Inhibition of acid sphingomyelinase in mouse NIH/3T3 cells assessed as ceramide levels at 5 uM after 20 hrs by LC-MS/MS analysis relative to control. Format: cell-based. In short, it runs like this: (§1)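 NIH3T3 cells in DMEM with 10% FBS, 37 °C, 5% CO₂; at 90% confluence given fresh medium plus inhibitor (5, 10, 20 µM) for 20 h; total ceramides and sphingomyelin quantified by LC-MS-MS versus untreated control; mean ± SD of three independent experiments, Student's t-test.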

Test [3] has as its target T2, Sphingomyelin phosphodiesterase (Mus musculus). The experiment in a line: Inhibition of acid sphingomyelinase in mouse NIH/3T3 cells assessed as ceramide levels at 10 uM after 20 hrs by LC-MS/MS analysis relative to control. Format: cell-based. In short, it runs like this:
as §1

Test [4] has the same target. The experiment in a line: Inhibition of acid sphingomyelinase in mouse NIH/3T3 cells assessed as increase in […] level at 10 uM after 20 hrs by LC-MS/MS analysis relative to control. Format: cell-based. Set-up: scale not given: the % may be the effect or the level left. The essentials: as §1
The target is the same in test [5]. The experiment in a line: Inhibition of acid sphingomyelinase in mouse NIH/3T3 cells assessed as increase in […] level at 20 uM after 20 hrs by LC-MS/MS analysis relative to control. The test is classed as cell-based. Set-up: scale not given: the % may be the effect or the level left. In short, it runs like this:
as §1

Test [6] concerns NIH3T3. The experiment in a line: Cytoprotective activity against UV-induced apoptosis in mouse NIH/3T3 cells assessed as early apoptotic cells at 10 uM preincubated for 20 hrs followed by UV irradiation for 5 mins and measured after 24 hrs by flow cytometric analysis (reference value: 79.5%). Format: functional.
Test [7] deals with NIH3T3. The experiment in a line: Cytoprotective activity against UV-induced apoptosis in mouse NIH/3T3 cells assessed as late apoptotic cells at 10 uM preincubated for 20 hrs followed by UV irradiation for 5 mins and measured after 24 hrs by flow cytometric analysis (reference value: 6.4%). The test is classed as functional.
Test [8] concerns NIH3T3. The experiment in a line: Cytoprotective activity against UV-induced apoptosis in mouse NIH/3T3 cells assessed as late apoptotic cells at 20 uM preincubated for 20 hrs followed by UV irradiation for 5 mins and measured after 24 hrs by flow cytometric analysis (reference value: 6.4%). The test is classed as functional. (In general: Flow cytometry measures light scatter and fluorescence of single cells or particles in a stream.)

Test [9] relates to NIH3T3. The experiment in a line: Cytoprotective activity against UV-induced apoptosis in mouse NIH/3T3 cells assessed as viable cells at 60 uM preincubated for 20 hrs followed by UV irradiation for 5 mins and measured after 24 hrs by flow cytometric analysis (reference value: 12.6%). The test is classed as functional. The following applies: NIH3T3, light or radiation study, read-out: Activity.

Test [10] relates to NIH3T3. The experiment in a line: Cytoprotective activity against UV-induced apoptosis in mouse NIH/3T3 cells assessed as necrotic cells at 60 uM preincubated for 20 hrs followed by UV irradiation for 5 mins and measured after 24 hrs by flow cytometric analysis (reference value: 1.5%). Format: functional.
For test [11], the system named is NIH3T3. The experiment in a line: Cytoprotective activity against UV-induced apoptosis in mouse NIH/3T3 cells assessed as necrotic cells preincubated for 20 hrs followed by UV irradiation for 5 mins and measured after 24 hrs by flow cytometric analysis. The test is classed as functional, cell-based. The essentials: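 NIH3T3 cells grown in DMEM plus 10% FBS at 37 °C and 5% CO₂, seeded in 6-well plates and left overnight. Inhibitor (0–60 µM, DMSO solvent) added for 20 h. Medium replaced, then UV at peak 315 nm, 0.29 mW/cm² for 5 min. Cells kept with inhibitor 24 h more before flow cytometry by quadrant regions. Untreated, unirradiated cells served as control. Three independent experiments.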

Test [12] relates to NIH3T3. The experiment in a line: Inhibition of LPS-induced IL-6 production in mouse NIH/3T3 cells preincubated for 20 hrs followed by LPS-stimulation and measured after 6 hrs by ELISA. The test is classed as functional, cell-based. The essentials: (§2)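 NIH3T3 cells (DMEM, 10% FBS) seeded at 2*10⁵ per well overnight, inhibitor 20 h, then LPS to 50 ng/mL for a further 6 h; IL-6 or IL-8 measured by ELISA; compared with LPS-only and control groups.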
Background: In an ELISA, binding on a coated surface is turned into a signal by an enzyme label.

Test [13] concerns NIH3T3. The experiment in a line: Inhibition of LPS-induced IL-8 production in mouse NIH/3T3 cells at 2.5 uM preincubated for 20 hrs followed by LPS-stimulation and measured after 6 hrs by ELISA. Format: functional, cell-based. The essentials: as §2

Activity calls are given as the source filed them. The calls are words filed in the database; no cut-off is given here.

One may read the IC50 as the concentration that inhibits the measured activity by half. Broadly, the inhibition is the percentage by which the read-out fell short of the control. In test [1], `CCCCCCCCCCOc1cc(C(=O)NO)ccc1OC` displayed an IC50 of 480 nM. For the same molecule, the inhibition was 26.1% in [2], 37% in [3] and “Dose-dependent effect” in test [12]. In addition, the Activity in [4] is 36.4%; in [5], 37.5%; in test [6], 42.1%; in [7] it was 11%; in test [8] it was 8.4%; in test [10], 0.6%. Moreover, the Activity result in [11] is “Dose-dependent effect”. Further, the viability at 60 µM in test [9] was determined as 36.2%. For the same molecule, the inhibition entry in [13] is “inactive”.
